Calls of active or inactive are those of the source. No cut-off for these calls is given here.
Key:
[1] = test system: Middle East respiratory syndrome-related coronavirus; experiment: Binding affinity to N-terminal domain of MERS-CoV nucleocapsid protein assessed as interaction with W43 pocket at 10 uM incubated for 1 hr by fluorescence spectral analysis
How it was run: (§1)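 1 μM N protein was incubated with 10 μM compound or buffer at 4 °C for 1 h in 50 mM Tris-HCl (pH 8.3), 150 mM NaCl. Tryptophan fluorescence was excited at 280 nm and emission scanned over 300–400 nm.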

[2] = Cytotoxicity in African green monkey Vero E6 cells incubated for 48 hrs by neutral red uptake assay; assay type: cell-based, Vero C1008; conditions: chlorocebus sabaeus
[3] = test system: Middle East respiratory syndrome-related coronavirus; experiment: Antiviral activity against MERS-CoV infected in African green monkey Vero E6 cells incubated for 48 hrs by neutral red uptake assay; assay type: functional, organism-based; conditions: Vero C1008, 48 h
[4] = test system: Middle East respiratory syndrome-related coronavirus; experiment: Binding affinity to N-terminal domain of MERS-CoV nucleocapsid protein assessed as denaturation melting temperature at 10 uM incubated for 1 hr by fluorescent thermal stability assay (reference value: 42 degC)
[5] = Therapeutic index, ratio of CC50 for cytotoxicity in African green monkey VeroE6 cells incubated for 48 hrs by neutral red uptake assay to EC50 for antiviral activity against MERS-CoV infected in African green monkey Vero E6 cells incubated for 48 hrs by neutral red uptake assay; assay type: toxicity, cell-based, Vero C1008; conditions: read-out: Ratio CC50/EC50
[6] = test system: Middle East respiratory syndrome-related coronavirus; experiment: Binding affinity to N-terminal domain of MERS-CoV nucleocapsid protein assessed as maximum dimension at 440 uM by SAXS analysis (reference value: 207 angstrom)
[7] = test system: Middle East respiratory syndrome-related coronavirus; experiment: Binding affinity to N-terminal domain of MERS-CoV nucleocapsid protein assessed as radius of gyration at 440 uM by SAXS analysis (reference value: 58 angstrom)
[8] = test system: Middle East respiratory syndrome-related coronavirus; experiment: Binding affinity to N-terminal domain of MERS-CoV nucleocapsid protein assessed as induction of blue shift in fluorescence spectrum at 10 uM incubated for 1 hr by fluorescence spectral analysis; how it was run: as §1
[9] = test system: Vero C1008; experiment: Antiviral activity against HCoV EMC/2012 infected in African green monkey Vero E6 cells assessed as reduction in viral titer at 50 uM incubated for 48 hrs by crystal violet staining based viral plaque assay; assay type: functional; conditions: Human betacoronavirus 2c EMC/2012
[10] = Antiviral activity against HCoV EMC/2012 infected in African green monkey Vero E6 cells assessed as reduction in viral replication at 50 uM incubated for 48 hrs by RT-qPCR analysis; assay type: functional, Human betacoronavirus 2c EMC/2012, Vero C1008; parameters: scale not given: the % may be the effect or the level left
[11] = test system: Vero C1008; experiment: Antiviral activity against HCoV EMC/2012 infected in African green monkey Vero E6 cells assessed as reduction in viral titer at 100 uM incubated for 48 hrs by crystal violet staining based viral plaque assay; assay type: functional; conditions: Human betacoronavirus 2c EMC/2012
[12] = test system: Vero C1008; experiment: Antiviral activity against HCoV EMC/2012 infected in African green monkey Vero E6 cells assessed as reduction in viral replication at 100 uM incubated for 48 hrs by RT-qPCR analysis; assay type: functional; conditions: Human betacoronavirus 2c EMC/2012
[13] = test system: Vero C1008; experiment: Induction of intracellular nucleocapsid protein aggregation in HCoV EMC/2012 infected in African green monkey Vero E6 cells at 50 uM by immunofluorescence microscopy; assay type: cell-based; conditions: Human betacoronavirus 2c EMC/2012
[14] = test system: Vero C1008; experiment: Inhibition of nucleocapsid protein expression in HCoV EMC/2012 infected in African green monkey Vero E6 cells at 100 uM by immunofluorescence microscopy; assay type: functional; conditions: Human betacoronavirus 2c EMC/2012

In the case of `CCc1cccc2c3c([nH]c12)C(CC)(CC(=O)O)OCC3` (stereo not given) [ETODOLAC], the Activity [1] is reported as “Active”, the CC50 at 48 h [2] is reported as 570 µM and the EC50 [3] is reported as over 100 µM.

For `CN(C)Cc1c[nH]c2ccc(OCc3ccccc3)cc12`, the Activity [1] was “Active”, the Tm [4] was 45 °C and the CC50 at 48 h [2] was 805 µM. It also gave a selectivity ratio at 48 h [5] of 25.1, an EC50 [3] of 32.1 µM and an Activity [6] of 230 Angstrom. For the same compound, the Activity [7] was 65 Angstrom, the Activity [8] was “Active” and the Activity [9] was “Active”. For the same compound, the Activity [10] was 40%, the Activity [11] was “Active” and the Activity [12] was “Active”. The Activity [13] was “Active” and the inhibition [14] was “Active”.

For `O=C(OCc1ccccc1)N1c2ccccc2CC1CO` (stereo not given), the Activity [1] was “Active”, the CC50 at 48 h [2] was 460 µM and the EC50 [3] was over 100 µM.
